Laboratory results from ChEMBL document CHEMBL1932925, “Synthesis, biological evaluation, and molecular docking studies of cinnamic acyl 1,3,4-thiadiazole amide derivatives as novel antitubulin agents” (Bioorg Med Chem, 2012).
In brackets after ≈: the same amount, converted by molar mass.

Assays:
A549 = experiment: Antiproliferative activity against human A549 cells after 48 hrs by MTT assay; assay type: functional, cell-based; settings: A549, 48 h
Procedure, shortened: (§1)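 Cells diluted to 2×10^4 cells mL⁻¹ in complete medium, plated and held 24 h at 37 °C, 5% CO₂ before dosing at pre-set concentrations. After 48 h exposure, MTT (2.5 mg mL⁻¹ in PBS) added for 4 h, then SDS–isobutyl alcohol–HCl extraction solution overnight at 37 °C. Absorbance read at 570 nm. Three replicate wells per concentration, each assay run at least three times.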

MCF7 [1] = experiment: Antiproliferative activity against human MCF7 cells after 48 hrs by MTT assay; assay type: functional, cell-based; settings: MCF7, 48 h; procedure, shortened: as §1
[2] = Inhibition of bovine brain tubulin polymerization preincubated for 10 mins measured after 20 mins; set-up: species or system Bos taurus
Procedure, shortened: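 Tubulin purified from bovine brain, used at 10 µM in glutamate buffer and preincubated with varying compound concentrations at 30 °C, then cooled to 0 °C. GTP added and mixtures warmed to 30 °C in a recording spectrophotometer, with assembly followed turbidimetrically.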

MCF7 [3] = experiment: Induction of cell cycle arrest in human MCF7 cells assessed as accumulation at S phase at 5 ug/ml after 24 hrs by flow cytometric analysis (reference value: 12%); assay type: functional
MCF7 [4] = experiment: Induction of cell cycle arrest in human MCF7 cells assessed as accumulation at G2/M phase at 5 ug/ml after 24 hrs by flow cytometric analysis (reference value: 18%); assay type: functional
MCF7 [5] = experiment: Induction of cell cycle arrest in human MCF7 cells assessed as accumulation at G0/G1 phase at 5 ug/ml after 24 hrs by flow cytometric analysis (reference value: 66%); assay type: functional

IC50 (A549)	IC50 (MCF7 [1])	IC50 [2]	Structure (SMILES)	Activity (MCF7 [3])	Activity (MCF7 [4])	Activity (MCF7 [5])
1.25 µg/mL (≈ 3.51 µM)	1.44 µg/mL (≈ 4.05 µM)	4.79 µg/mL (≈ 13.5 µM)	Cc1ccc(/C=C/C(=O)Nc2nnc(-c3ccc(Cl)cc3)s2)cc1	–	–	–
1.82 µg/mL (≈ 5.59 µM)	1.45 µg/mL (≈ 4.46 µM)	5.87 µg/mL (≈ 18 µM)	O=C(/C=C/c1ccc(F)cc1)Nc1nnc(-c2ccccc2)s1	–	–	–
0.75 µg/mL (≈ 2.11 µM)	0.85 µg/mL (≈ 2.39 µM)	3.05 µg/mL (≈ 8.58 µM)	COc1ccc(-c2nnc(NC(=O)/C=C/c3ccc(F)cc3)s2)cc1	–	–	–
1.51 µg/mL (≈ 3.77 µM)	1.32 µg/mL (≈ 3.3 µM)	5.02 µg/mL (≈ 12.5 µM)	Cc1ccc(/C=C/C(=O)Nc2nnc(-c3ccc(Br)cc3)s2)cc1	–	–	–
1.58 µg/mL (≈ 4.92 µM)	1.23 µg/mL (≈ 3.83 µM)	4.49 µg/mL (≈ 14 µM)	Cc1ccc(/C=C/C(=O)Nc2nnc(-c3ccccc3)s2)cc1	–	–	–
1.04 µg/mL (≈ 2.5 µM)	1.13 µg/mL (≈ 2.71 µM)	4.11 µg/mL (≈ 9.87 µM)	COc1ccc(/C=C/C(=O)Nc2nnc(-c3ccc(Br)cc3)s2)cc1	–	–	–
1.08 µg/mL (≈ 3.22 µM)	0.61 µg/mL (≈ 1.82 µM)	4.15 µg/mL (≈ 12.4 µM)	Cc1ccc(/C=C/C(=O)Nc2nnc(-c3ccc(C)cc3)s2)cc1	–	–	–
1.23 µg/mL (≈ 3.62 µM)	1.27 µg/mL (≈ 3.74 µM)	5.08 µg/mL (≈ 15 µM)	Cc1ccc(-c2nnc(NC(=O)/C=C/c3ccc(F)cc3)s2)cc1	–	–	–
2.06 µg/mL (≈ 5.73 µM)	1.58 µg/mL (≈ 4.39 µM)	7.08 µg/mL (≈ 19.7 µM)	O=C(/C=C/c1ccc(F)cc1)Nc1nnc(-c2ccc(Cl)cc2)s1	–	–	–
0.58 µg/mL (≈ 1.65 µM)	0.31 µg/mL (≈ 0.882 µM)	2.56 µg/mL (≈ 7.28 µM)	COc1ccc(-c2nnc(NC(=O)/C=C/c3ccc(C)cc3)s2)cc1	–	–	–
1.61 µg/mL (≈ 4.13 µM)	1.1 µg/mL (≈ 2.82 µM)	5.16 µg/mL (≈ 13.3 µM)	Cc1ccc(-c2nnc(NC(=O)/C=C/c3ccc(C(F)(F)F)cc3)s2)cc1	–	–	–
1.38 µg/mL (≈ 4.29 µM)	1.19 µg/mL (≈ 3.7 µM)	4.83 µg/mL (≈ 15 µM)	Cc1ccc(-c2nnc(NC(=O)/C=C/c3ccccc3)s2)cc1	–	–	–
2.83 µg/mL (≈ 7 µM)	1.49 µg/mL (≈ 3.69 µM)	8.66 µg/mL (≈ 21.4 µM)	O=C(/C=C/c1ccc(F)cc1)Nc1nnc(-c2ccc(Br)cc2)s1	–	–	–
0.66 µg/mL (≈ 1.88 µM)	0.35 µg/mL (≈ 0.996 µM)	2.64 µg/mL (≈ 7.51 µM)	COc1ccc(/C=C/C(=O)Nc2nnc(-c3ccc(C)cc3)s2)cc1	–	–	–
1.38 µg/mL (≈ 3.71 µM)	0.91 µg/mL (≈ 2.45 µM)	5.68 µg/mL (≈ 15.3 µM)	COc1ccc(/C=C/C(=O)Nc2nnc(-c3ccc(Cl)cc3)s2)cc1	–	–	–

Continued, molecule first:

Structure (SMILES)	IC50 (A549)	IC50 (MCF7 [1])	IC50 [2]	Activity (MCF7 [3])	Activity (MCF7 [4])	Activity (MCF7 [5])
O=C(/C=C/c1ccc(C(F)(F)F)cc1)Nc1nnc(-c2ccc(Cl)cc2)s1	3.09 µg/mL (≈ 7.54 µM)	1.65 µg/mL (≈ 4.03 µM)	7.83 µg/mL (≈ 19.1 µM)	–	–	–
COc1cc2c(c(OC)c1OC)-c1ccc(OC)c(=O)cc1[C@@H](NC(C)=O)CC2 [COLCHICINE]	0.75 µg/mL (≈ 1.88 µM)	0.53 µg/mL (≈ 1.33 µM)	–	3%	79%	2%
O=C(/C=C/c1ccccc1)Nc1nnc(-c2ccccc2)s1	1.75 µg/mL (≈ 5.69 µM)	1.47 µg/mL (≈ 4.78 µM)	5.68 µg/mL (≈ 18.5 µM)	–	–	–
O=C(/C=C/c1ccc(C(F)(F)F)cc1)Nc1nnc(-c2ccc(Br)cc2)s1	4.68 µg/mL (≈ 10.3 µM)	1.58 µg/mL (≈ 3.48 µM)	10.6 µg/mL (≈ 23.3 µM)	–	–	–
COc1ccc(/C=C/C(=O)Nc2nnc(-c3ccccc3)s2)cc1	0.76 µg/mL (≈ 2.25 µM)	0.83 µg/mL (≈ 2.46 µM)	3.02 µg/mL (≈ 8.95 µM)	–	–	–
O=C(/C=C/c1ccc(C(F)(F)F)cc1)Nc1nnc(-c2ccccc2)s1	1.78 µg/mL (≈ 4.74 µM)	1.52 µg/mL (≈ 4.05 µM)	5.52 µg/mL (≈ 14.7 µM)	–	–	–
COc1ccc(/C=C\c2cc(OC)c(OC)c(OC)c2)cc1O [COMBRETASTATIN A4]	0.55 µg/mL (≈ 1.74 µM)	0.41 µg/mL (≈ 1.3 µM)	0.81 µg/mL (≈ 2.56 µM)	–	–	–
COc1ccc(-c2nnc(NC(=O)/C=C/c3ccc(C(F)(F)F)cc3)s2)cc1	0.69 µg/mL (≈ 1.7 µM)	0.79 µg/mL (≈ 1.95 µM)	3.17 µg/mL (≈ 7.82 µM)	–	–	–
COc1ccc(-c2nnc(NC(=O)/C=C/c3ccccc3)s2)cc1	0.68 µg/mL (≈ 2.02 µM)	0.78 µg/mL (≈ 2.31 µM)	3.08 µg/mL (≈ 9.13 µM)	–	–	–
COc1ccc(/C=C/C(=O)Nc2nnc(-c3ccc(OC)cc3)s2)cc1	0.52 µg/mL (≈ 1.42 µM)	0.28 µg/mL (≈ 0.762 µM)	1.16 µg/mL (≈ 3.16 µM)	2%	68%	2%
O=C(/C=C/c1ccccc1)Nc1nnc(-c2ccc(Br)cc2)s1	2.18 µg/mL (≈ 5.64 µM)	1.5 µg/mL (≈ 3.88 µM)	7.05 µg/mL (≈ 18.3 µM)	–	–	–
O=C(/C=C/c1ccccc1)Nc1nnc(-c2ccc(Cl)cc2)s1	2.02 µg/mL (≈ 5.91 µM)	1.42 µg/mL (≈ 4.15 µM)	6.56 µg/mL (≈ 19.2 µM)	–	–	–
